“Also recorded” adds a separate entry of the source. Where two headings read alike, the source gives them in different places.
Legend:
[1] = tested on: Anabaena variabilis ATCC 29413; assay: Bioactivity assay: growth of A. variabilis in presence of compound; assay type: cell-based; details: for cell density (chlorophyll a content) compared to control: 250 μM, four-day cultivation; for concentration at which an effect on growth was visible: after 4 days of cultivation, tested 5-250 µM; for growth inhibition / bioactivity towards A. variabilis: 4 days of cultivation
Outline: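 A. variabilis cultured in suspension with test compound at 250 μM for four days. Chlorophyll a content was then measured as the indicator of cell density and compared with untreated control cultures. Cultures were also inspected visually for growth.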

A. variabilis = assay: Uptake assay: decrease of compound in supernatant of A. variabilis cultures; assay type: cell-based, Anabaena variabilis; details: 250 μM applied; for change of compound amount in supernatant: over 48 h
fish = fish ref 2, 4; cited from earlier work
[2] = target: T1, DHQS from A. variabilis (AvDHQS) (Trichormus variabilis, UniProt Q3M4V2); assay: DHQS activity assay with A. variabilis enzyme; assay type: biochemical, Anabaena variabilis
T1 sequence (Q3M4V2 1-363): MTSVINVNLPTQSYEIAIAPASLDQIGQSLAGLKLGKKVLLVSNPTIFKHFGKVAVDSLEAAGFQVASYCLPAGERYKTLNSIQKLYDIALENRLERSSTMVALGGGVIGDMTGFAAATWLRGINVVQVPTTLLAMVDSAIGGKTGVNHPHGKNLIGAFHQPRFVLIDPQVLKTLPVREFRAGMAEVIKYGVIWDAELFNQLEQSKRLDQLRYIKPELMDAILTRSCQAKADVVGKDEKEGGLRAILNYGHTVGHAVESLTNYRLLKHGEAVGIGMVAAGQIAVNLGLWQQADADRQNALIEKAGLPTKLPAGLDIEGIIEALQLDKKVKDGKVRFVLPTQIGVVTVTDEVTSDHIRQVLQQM

A. thaliana seedlings = assay: Seedling growth of A. thaliana; assay type: in vivo, Arabidopsis thaliana; details: 7 days after germination, compared to control
Outline: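 A. thaliana seedlings were grown with or without test compound and scored 7 days after germination for seedling morphology and root length (n≥18 seedlings). Each treatment was compared with the control by unpaired t-test.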

[3] = target: T2, dehydroquinate synthase of Arabidopsis thaliana (AtDHQS) (Arabidopsis thaliana, UniProt Q8VYV7); assay: DHQS activity assay; assay type: biochemical
T2 sequence (Q8VYV7 59-442): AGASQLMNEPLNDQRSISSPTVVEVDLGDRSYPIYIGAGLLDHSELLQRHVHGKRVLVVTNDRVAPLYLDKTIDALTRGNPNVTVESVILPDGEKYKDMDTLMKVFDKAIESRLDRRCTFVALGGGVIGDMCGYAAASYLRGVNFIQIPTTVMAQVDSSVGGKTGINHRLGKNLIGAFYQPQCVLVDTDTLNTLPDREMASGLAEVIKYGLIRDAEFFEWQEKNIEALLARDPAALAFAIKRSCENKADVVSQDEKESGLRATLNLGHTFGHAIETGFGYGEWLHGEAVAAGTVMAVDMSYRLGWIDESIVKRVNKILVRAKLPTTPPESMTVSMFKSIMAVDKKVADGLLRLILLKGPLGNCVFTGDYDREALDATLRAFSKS

[4] = tested on: DAHP accumulation in A. variabilis cells; assay: DAHP accumulation in treated A. variabilis cells; assay type: cell-based, Anabaena variabilis; details: 250 μM, after 5 h of cultivation
Outline: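 Anabaena variabilis cells were cultivated for 5 h with 250 μM test compound, alongside untreated control cells. Treated cells were then examined for intracellular DAHP accumulation as an in vivo sign of DHQS inhibition in the shikimate pathway.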

[5] = Quantification of compound in plant material via GC-MS; assay type: in vivo, Arabidopsis thaliana

SMILES	cell density (chlorophyll a content) compared to control [1]	concentration at which an effect on growth was visible [1]	effect on seedling growth / root length (A. thaliana seedlings)	DAHP accumulation [4]	growth inhibition / bioactivity towards A. variabilis [1]	change of compound amount in supernatant (A. variabilis)	also measured
C[C@@H](O)[C@@H](O)[C@@H](O)[C@H](O)C(=O)CO [7dSh (1), 7‐deoxy‐sedoheptulose]	significantly reduced	5 µM	significantly affected the growth and morphology	significantly higher amounts	–	–	amount of initially applied substance detected in the supernatant (A. variabilis; after 48 h, ESI-MS): about 50%; cytotoxic effects (fish): little; IC50 [2]: 23.3 µM; IC50 ([3]; IC50, AtDHQS, series [b] enzyme preparation): 85.5 µM; IC50 ([3]; IC50-value against isolated AtDHQS enzyme, range over both enzyme preparations): 85.5 to 144 µM; IC50 ([3]; IC50 of AtDHQS, approximate, as printed in discussion): ~100 µM
C[C@@H]1O[C@](O)(CO)[C@@H](O)[C@H](O)[C@H]1O [7dGh (5)]	–	–	no statistical significant differences	only very small amounts; also recorded: neither DAHP accumulation	nor inhibitory impact on cell growth	slight decrease; also recorded: small decrease	relative activity in relation to 7dSh (1) (ratio of IC50 values) ([3]; IC50 7dSh : IC50 derivative, same enzyme series): ≈ 0.3
C[C@@H](O)[C@H](F)[C@@H](O)[C@H](O)C(=O)CO [5,7dd5FIh (3)]	–	–	no statistical significant differences	only very small amounts; also recorded: neither result in DAHP accumulation	nor in growth inhibition	depletion	–
O=C(CO)[C@@H](O)[C@H](O)[C@H](O)[C@H](O)CO [Sedoheptulose, reference compound]	–	–	–	–	–	–	inhibitory effect on AtDHQS [3]: no inhibitory effect; IC50 ([3]; AtDHQS, series [a] enzyme preparation, 2.5 µM substrate, 2 nM enzyme, 29 °C): > 1000 µM
O=C(CO)[C@@H](O)[C@H](O)[C@H](O)[C@H](O)CF [7d7FSh (2)]	significantly reduced	100 µM	significantly affected the growth and morphology; also recorded: inhibited growth	significantly higher amounts; also recorded: significantly elevated compared to 7dSh (1)	inhibited growth	best among all tested compounds	initially applied compound retrieved in the supernatant (A. variabilis; after 24 h): none; medium concentration leading to saturation of intracellular accumulation ([5]; 7 d old seedlings): 130 µM; accumulation / import into Arabidopsis seedlings ([5]; seedlings germinated on media with 7d7FSh (130 or 260 µM)): comparable range to 7dSh (1); IC50 [3]: 200 µM

From article PMC9401589 (Chembiochem, 2022)
